According to paper PMC3946992 (Journal of molecular biology, 2013):
Residue numbers refer to the chain shown, from its start. Blank lines part the entries; values can stand above or below the molecule they belong to.

Legend:
Test in all cases: isothermal titration calorimetry
Format in all cases: binding
p48 [1] = molecular target: T1, p48 (Homo sapiens, UniProt P49642)
T1 sequence (P49642 1-420): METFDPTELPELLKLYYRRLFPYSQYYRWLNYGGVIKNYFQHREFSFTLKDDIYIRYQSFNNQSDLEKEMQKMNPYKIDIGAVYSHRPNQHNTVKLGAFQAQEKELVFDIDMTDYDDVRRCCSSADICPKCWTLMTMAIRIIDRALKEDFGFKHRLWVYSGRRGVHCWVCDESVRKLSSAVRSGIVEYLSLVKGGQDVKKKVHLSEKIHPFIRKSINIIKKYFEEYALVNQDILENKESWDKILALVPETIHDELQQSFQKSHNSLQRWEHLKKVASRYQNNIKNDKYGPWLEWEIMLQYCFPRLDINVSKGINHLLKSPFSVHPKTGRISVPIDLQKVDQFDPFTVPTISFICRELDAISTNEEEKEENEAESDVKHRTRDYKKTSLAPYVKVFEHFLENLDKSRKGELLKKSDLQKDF
Procedure, shortened: (§1)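 Recombinant human p48 (full length, site-directed point mutants, or residues 1–408 lacking 360–379) is His-tagged in E. coli BL21(DE3), tag-cleaved with H3C protease, then purified by nickel, heparin and S200 chromatography. Protein at 20–30 μM is put in 20 mM HEPES pH 7.2, 100 mM NaCl with 3-fold molar excess MnCl2 and titrated with 400 μM UTP (1 initial plus 28 injections). Kd comes from a single-site nonlinear least-squares fit, ± standard deviation.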

p48 [2] = molecular target: T2, p48 (Homo sapiens, UniProt P49642, D109N)
T2 sequence (P49642 1-420 D109N): T1 sequence (P49642 1-420) with D109N
Procedure, shortened: as §1

p48/p58 = molecular target: T3, p48/p58 (Homo sapiens, UniProt P49642)
T3 sequence (P49642 1-420): T1 sequence (P49642 1-420)
T3 sequence (P49643 1-509 partner): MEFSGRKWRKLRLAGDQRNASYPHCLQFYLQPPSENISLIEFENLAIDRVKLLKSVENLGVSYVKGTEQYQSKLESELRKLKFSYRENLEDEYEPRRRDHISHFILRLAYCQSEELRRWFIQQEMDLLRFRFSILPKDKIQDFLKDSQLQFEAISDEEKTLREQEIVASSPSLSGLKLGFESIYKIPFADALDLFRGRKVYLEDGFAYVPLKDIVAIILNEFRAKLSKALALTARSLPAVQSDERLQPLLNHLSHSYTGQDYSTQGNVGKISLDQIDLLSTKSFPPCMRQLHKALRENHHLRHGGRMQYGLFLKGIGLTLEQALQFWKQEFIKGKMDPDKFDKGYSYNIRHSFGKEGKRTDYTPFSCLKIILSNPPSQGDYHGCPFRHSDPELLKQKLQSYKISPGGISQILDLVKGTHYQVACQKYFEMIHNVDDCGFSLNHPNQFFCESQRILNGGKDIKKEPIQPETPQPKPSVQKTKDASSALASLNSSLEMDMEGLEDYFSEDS
Procedure, shortened: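 Recombinant human p48/p58 primase heterodimer is exchanged into 20 mM HEPES pH 7.2, 100 mM NaCl. Protein at 20–30 μM, pre-mixed with 3-fold molar excess MnCl2, is titrated by ITC with 400 μM nucleotide (UTP) in an initial injection plus 28 further injections. Kd comes from fitting a single-site binding model by nonlinear least squares, ± standard deviation.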

p48 [3] = molecular target: T4, p48 (Homo sapiens, UniProt P49642, D306N)
T4 sequence (P49642 1-420 D306N): T1 sequence (P49642 1-420) with D306N
Procedure, shortened: as §1

p48 [4] = molecular target: T5, p48 (Homo sapiens, UniProt P49642, H315A)
T5 sequence (P49642 1-420 H315A): T1 sequence (P49642 1-420) with H315A
Procedure, shortened: as §1

p48ΔL = molecular target: T6, p48ΔL (Homo sapiens, UniProt P49642, DEL360-379)
T6 sequence (P49642 with tags, fused parts or gaps DEL360-379): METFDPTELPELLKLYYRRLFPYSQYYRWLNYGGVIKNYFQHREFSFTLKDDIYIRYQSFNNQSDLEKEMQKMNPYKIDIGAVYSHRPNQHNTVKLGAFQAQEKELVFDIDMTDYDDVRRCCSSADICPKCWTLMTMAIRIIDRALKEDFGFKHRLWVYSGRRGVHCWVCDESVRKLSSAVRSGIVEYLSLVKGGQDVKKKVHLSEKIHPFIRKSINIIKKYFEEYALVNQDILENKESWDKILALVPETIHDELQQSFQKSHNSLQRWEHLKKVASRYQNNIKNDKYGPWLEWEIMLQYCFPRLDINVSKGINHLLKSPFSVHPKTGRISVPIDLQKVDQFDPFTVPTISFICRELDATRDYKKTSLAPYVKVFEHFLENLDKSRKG
Procedure, shortened: as §1

p48 [5] = molecular target: T7, p48 (Homo sapiens, UniProt P49642, K318A)
T7 sequence (P49642 1-420 K318A): T1 sequence (P49642 1-420) with K318A
Procedure, shortened: as §1

p48 [6] = molecular target: T8, p48 (Homo sapiens, UniProt P49642, D111N)
T8 sequence (P49642 1-420 D111N): T1 sequence (P49642 1-420) with D111N
Procedure, shortened: as §1

Kd (p48 [1]): 13 µM
SMILES: Nc1ncnc2c1ncn2[C@@H]1O[C@H](COP(=O)(O)OP(=O)(O)OP(=O)(O)O)[C@@H](O)[C@H]1O [ATP]

Kd (p48 [1]): 15 µM
SMILES: Nc1ccn([C@@H]2O[C@H](COP(=O)(O)OP(=O)(O)OP(=O)(O)O)[C@@H](O)[C@H]2O)c(=O)n1 [CTP]

Kd (p48 [1]): 13 µM
SMILES: Nc1nc2c(ncn2[C@@H]2O[C@H](COP(=O)(O)OP(=O)(O)OP(=O)(O)O)[C@@H](O)[C@H]2O)c(=O)[nH]1 [GTP]

Kd (p48 [2]): 74 µM
Kd (p48/p58): 20 µM
Kd (p48 [1]): 11 µM
Kd (p48 [3]): 48 µM
Kd (p48 [4]): 22 µM
Kd (p48ΔL): 12.5 ± 0.72 µM
Kd (p48 [5]): 49 µM
Kd (p48 [6]): 54 µM
SMILES: O=c1ccn([C@@H]2O[C@H](COP(=O)(O)OP(=O)(O)OP(=O)(O)O)[C@@H](O)[C@H]2O)c(=O)[nH]1 [UTP]
